Data taken from ChEMBL document CHEMBL1129958, “Synthesis and antiviral activity of certain 5'-modified analogs of 2,5,6-trichloro-1-(beta-D-ribofuranosyl)benzimidazole” (J Med Chem, 1997).

What was measured:
[1] = system: L1210; test: concentration required to decrease the cell density in the treated cultures to one-half of the control was measured on L1210 murine Leukemia cells (in vitro); c=No significant growth inhibition observed atthe initial screen concentration; type: functional, cell-based, Mus musculus
[2] = system: KB; test: In vitro inhibition of KB (human carcinoma) cell growth.; type: functional, cell-based
Procedure, shortened: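 KB cells, 3000–5000/well, incubated overnight at 37 °C. Compound added in quadruplicate at six to eight concentrations for 48 h (about two population doublings). Cells fixed in 95% ethanol, stained with 0.1% crystal violet, dye eluted with acidified ethanol and read at 570 nm. IC50 from regression against log concentration.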

[3] = system: L1210; test: Effect of initial screen concentration of 10 uM on the growth of L1210 Murine Leukemia cells
[4] = system: Human alphaherpesvirus 1; test: In vitro antiviral activity against HSV-1 virus in BSC-1 (monkey kidney) cells.; type: functional, organism-based; details: Human alphaherpesvirus 1, BSC-1
Procedure, shortened: (§1)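 BSC-1 cells, 10 000/well in MEM(E) with 10% calf serum, incubated overnight at 37 °C. Drug added in quadruplicate together with HSV-1 KOS at 100 PFU/well and incubated 3 days. Read-out by ELISA with HRP-conjugated rabbit anti-HSV-1 and TMB substrate, absorbance at 450 and 570 nm. Percent absorbance reduction against virus-only wells regressed on log concentration for IC50.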

[5] = system: HFF; test: Visual cytotoxicity was scored on Human foreskin fibroblasts (HFF cells) at the time of plaque enumeration.; type: functional, cell-based
Procedure, shortened: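 Stationary HFF cells from the plaque assays, not affected by virus, inspected microscopically for cytotoxicity at the time of plaque counting.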

[6] = system: Human betaherpesvirus 5; test: In vitro antiviral activity against HCMV (Towne strain) in HFF (human fibroblast) cells.; type: functional, organism-based; details: Human betaherpesvirus 5, HFF
Procedure, shortened: (§2)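 HFF monolayers in 24-well dishes infected with about 100 PFU HCMV/cm2 of cell sheet. After adsorption, compound in growth medium added to duplicate wells at four to eight concentrations. Incubated 7 days at 37 °C, fixed and stained with crystal violet, microscopic plaques counted. Percent plaque reduction against no-drug wells regressed on log concentration to give IC50.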

[7] = system: L1210; test: Effect of initial screen concentration of 100 uM on the growth of L1210 Murine Leukemia cells; type: functional, Mus musculus
Procedure, shortened: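 L1210 mouse leukemia cells in RPMI 1640 with 10% heat-inactivated horse serum, 2000 cells/well. Compound added the next day and incubated 3 days. Growth read by MTS tetrazolium reduction optical density as percent of control. Screen at 100 µM, or the solubility limit; value is the mean of two or three experiments.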

[8] = system: Human betaherpesvirus 5; test: In vitro reduction in yield of Towne strain of HCMV in HFF (human fibroblast) cells.; type: functional; details: Human betaherpesvirus 5, HFF
Procedure, shortened: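 HFF in 96-well plates infected with HCMV Towne at MOI 0.5-1 PFU/cell. After adsorption, compound given in duplicate, serially diluted 1:3 from 100 to 0.14 µM. After 7 days at 37 °C, one freeze-thaw cycle, then progeny titred by 1:3 serial dilution on fresh HFF monolayers with plaque counts. IC90 taken from regression of percent inhibition against log concentration.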

[9] = system: L1210; test: concentration required to decrease the cell density in the treated cultures to one-half of the control was measured on L1210 murine Leukemia cells (in vitro); type: functional, cell-based; details: Mus musculus
Procedure, shortened: (§3)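 L1210 cells, 2000/well, given compound the day after plating and incubated 3 days; cell density read by MTS reduction. Concentration–response in two independent experiments. IC50 is the concentration that halves cell density relative to control, averaged over the two experiments.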

[10] = system: Human betaherpesvirus 5; test: Antiviral activity was determined against Towne strain of HCMV by Plaque and yield reduction test (Averaged results from duplicate or triplicate experiments); type: functional
[11] = system: L1210; test: Effect of initial screen concentration of 1 uM on the growth of L1210 Murine Leukemia cells
[12] = system: Human alphaherpesvirus 1; test: Antiviral activity was determined against Herpes simplex virus-1 by ELISA test (IC50 not reached at the noted concentration tested); type: functional, organism-based; procedure, shortened: as §1
[13] = system: L1210; test: concentration required to decrease the cell density in the treated cultures to one-half of the control was measured on L1210 murine Leukemia cells (in vitro) (The highest concentration tested); type: functional, cell-based; details: Mus musculus; procedure, shortened: as §3
[14] = system: Human betaherpesvirus 5; test: Antiviral activity was determined against AD169 strain of HCMV by Plaque and yield reduction test; type: functional, organism-based; procedure, shortened: as §2
[15] = system: Human betaherpesvirus 5; test: Antiviral activity was determined against Towne strain of HCMV by Plaque and yield reduction test; type: functional

CCCCOC[C@H]1O[C@@H](n2c(Cl)nc3cc(Cl)c(Cl)cc32)[C@H](OC(C)=O)[C@@H]1OC(C)=O
IC50 [1]: No significant growth | IC50 [2]: > 100 µM | Control [3]: 92% | IC50 [4]: > 100 µM | IC50 [5]: 66 µM | IC50 [6]: 21 µM

CC(=O)OC1C(CI)OC(n2c(Cl)nc3cc(Cl)c(Cl)cc32)C1OC(C)=O (centres undefined)
IC50 [2]: 60 µM | IC50 [4]: > 100 µM | IC50 [5]: 32 µM | IC50 [6]: 2.7 µM

CC1(C)OC2C(CCl)OC(n3c(Cl)nc4cc(Cl)c(Cl)cc43)C2O1 (centres undefined)
IC50 [2]: 100 µM | IC50 [4]: > 100 µM | IC50 [5]: 32 µM | IC50 [6]: 14 µM

O[C@@H]1[C@@H](CBr)OC(n2c(Cl)nc3cc(Cl)c(Cl)cc32)[C@@H]1O (some centres undefined)
Control [7]: 54% | IC90 [8]: 0.5 µM | IC50 [2]: 90 µM | IC50 [9]: 100 µM | IC50 [4]: > 100 µM | IC50 [5]: 32 µM | IC50 [6]: 1.5 µM

O[C@@H]1[C@@H](CF)OC(n2c(Cl)nc3cc(Cl)c(Cl)cc32)[C@@H]1O (some centres undefined)
Control [7]: 81% | IC90 [8]: 0.22 µM | IC50 [2]: > 100 µM | IC50 [9]: > 100 µM | IC50 [4]: > 100 µM | IC50 [5]: 32 µM | IC50 [6]: 0.5 µM

CCCCOC[C@H]1OC(n2c(Cl)nc3cc(Cl)c(Cl)cc32)[C@H](O)[C@@H]1O (some centres undefined)
Control [7]: 64% | IC50 [2]: 60 µM | IC50 [9]: > 100 µM | IC50 [4]: > 100 µM | IC50 [5]: 32 µM | IC50 [6]: 14.2 µM

O[C@@H]1[C@@H](CCl)OC(n2c(Cl)nc3cc(Cl)c(Cl)cc32)[C@@H]1O (some centres undefined)
Control [7]: 73% | IC50 [2]: 90 µM | IC50 [9]: > 100 µM | IC90 [10]: 0.52 µM | IC50 [4]: > 100 µM | IC50 [5]: 32 µM | IC50 [6]: 1 µM

CC(=O)OC1C(CN=[N+]=[N-])OC(n2c(Cl)nc3cc(Cl)c(Cl)cc32)C1OC(C)=O (centres undefined)
IC50 [1]: No significant growth | IC50 [2]: 70 µM | Control [3]: 110% | IC50 [4]: > 100 µM | IC50 [5]: 32 µM | IC50 [6]: 1.5 µM

CSCC1OC(n2c(Cl)nc3cc(Cl)c(Cl)cc32)C(OC(C)=O)C1OC(C)=O (centres undefined)
IC50 [4]: > 100 µM | IC50 [5]: 32 µM | IC50 [6]: 4.8 µM

CCOC[C@H]1OC(n2c(Cl)nc3cc(Cl)c(Cl)cc32)[C@H](O)[C@@H]1O (some centres undefined)
Control [7]: 9% | IC50 [2]: 80 µM | IC50 [9]: 59 µM | IC50 [4]: > 100 µM | IC50 [5]: 26 µM | IC50 [6]: 4.6 µM

COC[C@H]1O[C@@H](n2c(Cl)nc3cc(Cl)c(Cl)cc32)[C@H](OC(C)=O)[C@@H]1OC(C)=O
IC50 [1]: No significant growth | Control [11]: 95% | IC50 [2]: 80 µM | IC50 [12]: > 100 µM | IC50 [5]: 26 µM | IC50 [6]: 2.8 µM

OC[C@H]1O[C@@H](n2c(Cl)nc3cc(Cl)c(Cl)cc32)[C@H](O)[C@@H]1O
Control [7]: 76% | IC90 [8]: 1.3 µM | IC50 [9]: > 100 µM | IC50 [4]: 102 µM | IC50 [6]: 2.8 µM

CCOC[C@H]1O[C@@H](n2c(Cl)nc3cc(Cl)c(Cl)cc32)[C@H](OC(C)=O)[C@@H]1OC(C)=O
IC50 [13]: > 10 µM | IC50 [2]: 60 µM | Control [3]: 83% | IC50 [4]: > 100 µM | IC50 [5]: 33 µM | IC50 [6]: 4.3 µM

O[C@@H]1[C@@H](CI)OC(n2c(Cl)nc3cc(Cl)c(Cl)cc32)[C@@H]1O (some centres undefined)
IC50 [4]: > 100 µM | IC50 [5]: 32 µM | IC50 [14]: 2.9 µM | IC50 [6]: 3.2 µM

CSC[C@H]1OC(n2c(Cl)nc3cc(Cl)c(Cl)cc32)[C@H](O)[C@@H]1O (some centres undefined)
Control [7]: 73% | IC50 [2]: > 100 µM | IC50 [9]: > 100 µM | IC50 [4]: > 100 µM | IC50 [5]: 32 µM | IC50 [6]: 4.5 µM

CC1(C)OC2C(CN=[N+]=[N-])OC(n3c(Cl)nc4cc(Cl)c(Cl)cc43)C2O1 (centres undefined)
IC50 [5]: 32 µM | IC50 [6]: 11 µM

CC(=O)OC1C(CCl)OC(n2c(Cl)nc3cc(Cl)c(Cl)cc32)C1OC(C)=O (centres undefined)
IC90 [8]: 0.31 µM | IC50 [1]: No significant growth | IC50 [2]: 90 µM | Control [3]: 96% | IC50 [4]: > 100 µM | IC50 [5]: 32 µM | IC50 [6]: 1.4 µM

COC[C@H]1OC(n2c(Cl)nc3cc(Cl)c(Cl)cc32)[C@H](O)[C@@H]1O (some centres undefined)
Control [7]: 4% | IC90 [8]: 2 µM | IC50 [2]: 90 µM | IC50 [9]: 60 µM | IC50 [4]: > 100 µM | IC50 [5]: 32 µM | IC50 [6]: 3 µM

Nc1nc2c(ncn2COC(CO)CO)c(=O)[nH]1 [GANCICLOVIR]
IC90 [8]: 1.6 µM | IC50 [2]: > 100 µM | IC50 [4]: 3.5 µM | IC50 [5]: > 100 µM | IC50 [6]: 7.4 µM

[N-]=[N+]=NC[C@H]1OC(n2c(Cl)nc3cc(Cl)c(Cl)cc32)[C@H](O)[C@@H]1O (some centres undefined)
Control [7]: 29% | IC50 [2]: 70 µM | IC90 [15]: 0.6 µM | IC50 [9]: 80 µM | IC50 [4]: > 100 µM | IC50 [5]: 32 µM | IC50 [6]: 1.5 µM

CC(=O)OC1C(CF)OC(n2c(Cl)nc3cc(Cl)c(Cl)cc32)C1OC(C)=O (centres undefined)
IC90 [8]: 0.19 µM | IC50 [1]: No significant growth | IC50 [2]: 100 µM | Control [3]: 122% | IC50 [4]: > 100 µM | IC50 [5]: 32 µM | IC50 [6]: 0.6 µM

CC(=O)OC1C(CBr)OC(n2c(Cl)nc3cc(Cl)c(Cl)cc32)C1OC(C)=O (centres undefined)
Control [7]: 94% | IC50 [1]: No significant growth | IC50 [2]: 60 µM | IC50 [4]: > 100 µM | IC50 [5]: 32 µM | IC50 [6]: 2.7 µM
